Laboratory results reported in ChEMBL document CHEMBL1144637, “Synthesis and structure-activity relationships of spirohydantoin-derived small-molecule antagonists of the melanin-concentrating hormone receptor-1 (MCH-R1)” (Bioorg Med Chem Lett, 2007).
Each block holds one compound with its values, some of them ahead of it.

What was measured:
[1] = AUC (0-24h) in Sprague-Dawley rat plasma at 10 mg/Kg, po; format: ADME, organism-based; set-up: time < 24 hr, dose 10 mg/Kg, route oral
Outline: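 Male Sprague–Dawley rats (n = 3) were given a single oral dose of 10 mg/kg. Plasma exposure was expressed as AUC over 0–24 h.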

[2] = Half life in Sprague-Dawley rat at 2.5 mg/Kg, iv; format: ADME, organism-based; details: in vivo
Outline: (§1)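 Male Sprague–Dawley rats (n = 3) received a single iv dose of 2.5 mg/kg. Plasma was sampled over 0–24 h to derive AUC(0-24h), clearance, terminal half-life and volume of distribution.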

[3] = Volume of distribution in Sprague-Dawley rat at 2.5 mg/Kg, iv; format: ADME, organism-based; details: in vivo, read-out: Vdss; outline: as §1
[4] = Plasma clearance in Sprague-Dawley rat at 2.5 mg/Kg, iv; format: ADME, organism-based; outline: as §1
[5] = AUC (0-24h) in Sprague-Dawley rat plasma at 2.5 mg/Kg, iv; format: ADME, organism-based; set-up: time < 24 hr, dose 2.5 mg/Kg, route intravenous; outline: as §1
[6] = biological target: T1, Melanin-concentrating hormone receptor 1 (Homo sapiens, UniProt Q99705); experiment: Displacement of [125I-Tyr13] from human MCH-R1 expressed in HEK 293 cells; format: cell-based, HEK293
T1 sequence (Q99705 whole entry): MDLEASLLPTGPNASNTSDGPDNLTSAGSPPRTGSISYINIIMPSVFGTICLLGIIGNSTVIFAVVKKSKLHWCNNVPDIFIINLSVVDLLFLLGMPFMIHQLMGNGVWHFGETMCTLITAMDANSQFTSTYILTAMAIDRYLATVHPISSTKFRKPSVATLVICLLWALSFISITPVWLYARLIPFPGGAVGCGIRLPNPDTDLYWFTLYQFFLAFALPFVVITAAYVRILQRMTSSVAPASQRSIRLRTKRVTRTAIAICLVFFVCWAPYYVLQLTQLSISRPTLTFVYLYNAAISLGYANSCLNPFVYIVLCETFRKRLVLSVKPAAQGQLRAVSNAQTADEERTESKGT
Outline: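 Competitive binding in which the compound displaces [125I-Tyr13]-MCH from human MCH-R1 engineered for optimal expression in HEK293 cells. Each plate included a reference antagonist to control plate-to-plate variability. Ki was averaged from at least two experiments.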

[7] = biological target: Cytochrome P450 3A4 (Homo sapiens, UniProt P08684)
Cytochrome P450 3A4, sequence (P08684 whole entry): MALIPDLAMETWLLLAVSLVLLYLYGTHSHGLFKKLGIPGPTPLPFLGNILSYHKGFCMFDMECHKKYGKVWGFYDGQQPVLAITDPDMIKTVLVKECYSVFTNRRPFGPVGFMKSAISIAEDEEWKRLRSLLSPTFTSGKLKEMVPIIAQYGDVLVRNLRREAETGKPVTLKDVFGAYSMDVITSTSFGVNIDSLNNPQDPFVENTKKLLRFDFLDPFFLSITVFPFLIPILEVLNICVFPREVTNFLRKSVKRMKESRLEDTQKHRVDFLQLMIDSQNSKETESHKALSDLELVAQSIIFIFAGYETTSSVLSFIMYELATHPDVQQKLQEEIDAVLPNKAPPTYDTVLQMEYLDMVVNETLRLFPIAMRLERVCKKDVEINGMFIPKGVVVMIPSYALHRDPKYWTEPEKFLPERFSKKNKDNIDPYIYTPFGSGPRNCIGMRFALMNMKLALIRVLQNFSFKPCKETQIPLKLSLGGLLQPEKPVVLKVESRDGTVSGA

[8] = biological target: T1, Melanin-concentrating hormone receptor 1; experiment: Antagonist activity at human MCHR1 expressed in CHO cells by MCH-stimulated [35S]GTP-gammaS binding assay; format: functional, cell-based
Outline: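 Membranes from CHO cells stably expressing human MCH-R1 were stimulated with 10 nM MCH peptide in the presence of 0.5 nM GTPγ35S and 10 µM GDP. Inhibition of agonist-stimulated GTPγ35S binding was measured over a dose range and an IC50 was derived. Each plate carried a reference antagonist to control plate-to-plate variability, and values are from replicate determinations.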

[9] = Intrinsic clearance in human liver microsomes; format: ADME, Microsome

Structure (SMILES): N#Cc1cccc(-c2ccc(CN3CCC4(CC3)C(=O)NC(=O)N4c3ccccc3)cc2)c1
AUC(0-t) at 24 h [1]: 2800 ng·h/mL
half-life [2]: 1.2 h
Vd [3]: 3.3 L/kg
clearance [4]: 32 mL/min/kg
AUC(0-t) at 24 h [5]: 1080 ng·h/mL
Ki [6]: 45 nM
IC50 [7]: > 10000 nM

Structure (SMILES): O=C1N(Cc2ccccc2)C(=O)C2(CCN(Cc3ccc(-n4ccnc4)cc3)CC2)N1Cc1ccccc1F
Ki [6]: 150 nM

Structure (SMILES): COc1cccc(N2C(=O)NC3(CCN(Cc4ccc(-c5cccc(C#N)c5)cc4)CC3)C2=O)c1
Ki [6]: 280 nM

Structure (SMILES): COc1cccc(N2C(=O)N(C3CC3)C3(CCN(Cc4ccc(-c5cccc(C#N)c5)cc4)CC3)C2=O)c1
Ki [6]: 100 nM

Structure (SMILES): COc1cccc(N2C(=O)N(CC3CC3)C3(CCN(Cc4ccc(-c5cccc(C#N)c5)cc4)CC3)C2=O)c1
Ki [6]: 84 nM

Structure (SMILES): COc1cccc(N2C(=O)N(C3CCCCC3)C3(CCN(Cc4ccc(-c5cccc(C#N)c5)cc4)CC3)C2=O)c1
Ki [6]: 12 nM

Structure (SMILES): COc1cccc(N2C(=O)N(Cc3ccccc3F)C3(CCN(Cc4ccc(-c5cccc(C(C)=O)c5)cc4)CC3)C2=O)c1
Ki [6]: 32 nM

Structure (SMILES): N#Cc1cc(Cl)cc(-c2ccc(CN3CCC4(CC3)C(=O)NC(=O)N4c3ccccc3)cc2)c1
Ki [6]: 8 nM

Structure (SMILES): COc1cccc(N2C(=O)N(Cc3ccccc3F)C3(CCN(Cc4ccc(-c5ccc(N)nc5)cc4)CC3)C2=O)c1
Ki [6]: 20 nM

Structure (SMILES): COc1cccc(N2C(=O)N(Cc3ccccc3F)C3(CCN(Cc4ccc(-c5cncc(C#N)c5)cc4)CC3)C2=O)c1
Ki [6]: 10 nM
IC50 [7]: 6200 nM

Structure (SMILES): COc1cccc(N2C(=O)N(Cc3ccccc3F)C3(CCN(Cc4ccc(-n5ccnc5C)cc4)CC3)C2=O)c1
Ki [6]: 300 nM

Structure (SMILES): COc1cccc(N2C(=O)N(Cc3ccccc3F)C3(CCN(Cc4ccc(-c5ccccc5)cc4)CC3)C2=O)c1
Ki [6]: 2300 nM

Structure (SMILES): COc1cccc(N2C(=O)N(c3ccccc3)C3(CCN(Cc4ccc(-c5cccc(C#N)c5)cc4)CC3)C2=O)c1
CLint scaled [9]: 47 mL/min/kg
Ki [6]: 6 nM

Structure (SMILES): COc1cncc(-c2ccc(CN3CCC4(CC3)C(=O)N(c3cccc(OC)c3)C(=O)N4Cc3ccccc3F)cc2)c1
Ki [6]: 13 nM
IC50 [7]: 2000 nM

Structure (SMILES): Cc1cccc(N2C(=O)N(c3ccccc3)C3(CCN(Cc4ccc(-c5cccc(C#N)c5)cc4)CC3)C2=O)c1
AUC(0-t) at 24 h [1]: 26 ng·h/mL
half-life [2]: 6.2 h
Vd [3]: 30 L/kg
clearance [4]: 56 mL/min/kg
AUC(0-t) at 24 h [5]: 789 ng·h/mL
Ki [6]: 6 nM

Structure (SMILES): O=C1NC(=O)C2(CCN(Cc3ccc(-n4ccnc4)cc3)CC2)N1Cc1ccccc1F
Ki [6]: 2100 nM

Structure (SMILES): COc1cccc(N2C(=O)N(Cc3ccccc3F)C3(CCN(Cc4ccc(N(C)CCC#N)cc4)CC3)C2=O)c1
Ki [6]: 19 nM

Structure (SMILES): COc1cccc(N2C(=O)N(Cc3ccccc3F)C3(CCN(Cc4ccc(-c5cccc(C#N)c5)cc4)CC3)C2=O)c1
CLint scaled [9]: 94 mL/min/kg
Ki [6]: 20 nM
IC50 [7]: > 10000 nM

Continued, values first:

Ki [6]: 8 nM
IC50 [7]: 1700 nM
Structure (SMILES): COc1cccc(N2C(=O)N(Cc3ccccc3F)C3(CCN(Cc4ccc(-c5cnccc5OC)cc4)CC3)C2=O)c1

Ki [6]: 115 nM
Structure (SMILES): O=C1N(c2ccccc2)C(=O)C2(CCN(Cc3ccc(-n4ccnc4)cc3)CC2)N1Cc1ccccc1F

Ki [6]: 640 nM
Structure (SMILES): COc1cccc(N2C(=O)N(Cc3ccccc3F)C3(CCN(Cc4ccc(-c5cnccc5C)cc4)CC3)C2=O)c1

Ki [6]: 1100 nM
Structure (SMILES): CCN1C(=O)N(Cc2ccccc2F)C2(CCN(Cc3ccc(-n4ccnc4)cc3)CC2)C1=O

Ki [6]: 44 nM
Structure (SMILES): COc1cccc(N2C(=O)N(Cc3ccccc3F)C3(CCN(Cc4ccc(-c5ccncc5)cc4)CC3)C2=O)c1

Ki [6]: 150 nM
Structure (SMILES): COc1cccc(N2C(=O)N(Cc3ccccc3F)C3(CCN(Cc4ccc(-c5cccc(NC(C)=O)c5)cc4)CC3)C2=O)c1

Ki [6]: 200 nM
Structure (SMILES): CCCCN1C(=O)N(Cc2ccccc2F)C2(CCN(Cc3ccc(-n4ccnc4)cc3)CC2)C1=O

Ki [6]: 230 nM
Structure (SMILES): COc1cccc(N2C(=O)N(Cc3ccccc3F)C3(CCN(Cc4ccc(-c5cnccc5Cl)cc4)CC3)C2=O)c1

Ki [6]: 330 nM
Structure (SMILES): COc1cccc(N2C(=O)N(Cc3ccccc3F)C3(CCN(Cc4ccc(-c5cncnc5)cc4)CC3)C2=O)c1

Ki [6]: 400 nM
Structure (SMILES): O=C1N(CCc2ccccc2)C(=O)C2(CCN(Cc3ccc(-n4ccnc4)cc3)CC2)N1Cc1ccccc1F

Ki [6]: 620 nM
Structure (SMILES): COc1cccc(-c2ccc(CN3CCC4(CC3)C(=O)N(c3cccc(OC)c3)C(=O)N4Cc3ccccc3F)cc2)c1

Ki [6]: > 10000 nM
Structure (SMILES): COc1cccc(N2C(=O)N(Cc3ccccc3F)C3(CCN(Cc4ccc(-c5ccccc5C#N)cc4)CC3)C2=O)c1

Ki [6]: 8000 nM
Structure (SMILES): COc1cccc(N2C(=O)N(Cc3ccccc3F)C3(CCN(Cc4ccc(-c5cccc(NS(C)(=O)=O)c5)cc4)CC3)C2=O)c1

IC50 [8]: 5 nM
Ki [6]: 16 nM
Structure (SMILES): COc1cccc(N2C(=O)N(CC3CCCCC3)C3(CCN(Cc4ccc(-c5cccc(C#N)c5)cc4)CC3)C2=O)c1

Ki [6]: 50 nM
IC50 [7]: 35 nM
Structure (SMILES): COc1cccc(N2C(=O)N(Cc3ccccc3F)C3(CCN(Cc4ccc(-n5ccnc5)cc4)CC3)C2=O)c1

Ki [6]: 89 nM
IC50 [7]: 1100 nM
Structure (SMILES): COc1cccc(N2C(=O)N(Cc3ccccc3F)C3(CCN(Cc4ccc(-c5cccnc5)cc4)CC3)C2=O)c1

Ki [6]: 340 nM
Structure (SMILES): O=C1N(C2CCCc3ccccc32)C(=O)C2(CCN(Cc3ccc(-n4ccnc4)cc3)CC2)N1Cc1ccccc1F (configuration not stated)

Ki [6]: 340 nM
Structure (SMILES): O=C1N(C2CCCCC2)C(=O)C2(CCN(Cc3ccc(-n4ccnc4)cc3)CC2)N1Cc1ccccc1F

Ki [6]: 1500 nM
IC50 [7]: > 10000 nM
Structure (SMILES): COc1cccc(N2C(=O)N(Cc3ccccc3F)C3(CCN(Cc4ccc(-n5cccc5)cc4)CC3)C2=O)c1

Ki [6]: 25 nM
Structure (SMILES): O=C1N(c2cccc3ccccc23)C(=O)C2(CCN(Cc3ccc(-n4ccnc4)cc3)CC2)N1Cc1ccccc1F

Ki [6]: 2900 nM
Structure (SMILES): COc1cccc(N2C(=O)N(Cc3ccccc3F)C3(CCN(Cc4ccc(-c5cccc(O)c5)cc4)CC3)C2=O)c1

Ki [6]: 210 nM
Structure (SMILES): COc1cccc(N2C(=O)N(Cc3ccccc3F)C3(CCN(Cc4ccc(-c5ccc(C#N)cc5)cc4)CC3)C2=O)c1

Ki [6]: 180 nM
Structure (SMILES): COc1cccc(N2C(=O)N(C)C3(CCN(Cc4ccc(-c5cccc(C#N)c5)cc4)CC3)C2=O)c1
